Laboratory results taken from ChEMBL document CHEMBL3351942, “Rexinoids isolated from Sophora tonkinensis with a gene expression profile distinct from the synthetic rexinoid bexarotene” (J Nat Prod, 2014).
Activity calls are given as the source filed them. No cut-off for these calls is given here.

How the values were obtained:
[1] = molecular target: T1, Retinoic acid receptor RXR-alpha (Homo sapiens) (UniProt P19793); assay: Agonist activity at human RXR-alpha expressed in HEK293 cells coexpressing with pCMX-beta-gal at 10 uM after 24 to 48 hrs by luciferase reporter gene assay in presence of PA452 pan-antagonist; type: cell-based
T1 sequence (whole entry): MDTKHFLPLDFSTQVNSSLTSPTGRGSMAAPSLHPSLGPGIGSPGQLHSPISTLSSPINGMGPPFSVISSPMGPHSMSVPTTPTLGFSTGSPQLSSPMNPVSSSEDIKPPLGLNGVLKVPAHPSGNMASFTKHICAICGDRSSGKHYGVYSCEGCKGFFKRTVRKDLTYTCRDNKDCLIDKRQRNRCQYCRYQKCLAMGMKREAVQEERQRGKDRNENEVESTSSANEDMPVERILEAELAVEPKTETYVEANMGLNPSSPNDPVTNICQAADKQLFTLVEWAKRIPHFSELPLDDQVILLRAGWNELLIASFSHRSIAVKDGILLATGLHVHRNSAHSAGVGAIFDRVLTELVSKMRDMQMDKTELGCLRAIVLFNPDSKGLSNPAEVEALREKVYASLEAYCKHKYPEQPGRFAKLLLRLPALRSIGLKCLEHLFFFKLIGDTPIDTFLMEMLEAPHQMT
Procedure, shortened: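 RXRα reporter in HEK293: cotransfected with RXRα expression vector, luciferase reporter and pCMX-β-gal. Eight hours after transfection, cells were treated with test compound at 10 μM with or without the RXR pan-antagonist PA452 (10 μM). Luciferase was normalized to β-galactosidase. Means ± SD of three determinants; representative of three experiments; one-way ANOVA with Bonferroni's t-test.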

[2] = Activation of LXR in mouse C2C12 cells assessed as induction of ABCA1 mRNA expression at 10 uM after 24 hrs in presence of T0901317 by quantitative RT-PCR analysis; type: cell-based
Procedure, shortened: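 C2C12 myoblasts grown in DMEM/10% FBS, differentiated at confluence in 2% horse serum, medium changed every other day for 5 days; myotubes treated 24 h with or without T0901317 (1 μM). Total RNA, DNase-treated, oligo(dT) RT from 0.5 μg, SYBR green qPCR; normalized to β-actin (delta-delta Ct), fold over vehicle; mean ± SD of four determinants, one of two experiments.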

[3] = molecular target: T2, Peroxisome proliferator-activated receptor delta (Mus musculus) (UniProt P35396); assay: Activation of PPARdelta in mouse C2C12 cells assessed as induction of CPT1A mRNA expression at 10 uM after 24 hrs in presence of GW501516 by quantitative RT-PCR analysis; type: cell-based
T2 sequence (whole entry): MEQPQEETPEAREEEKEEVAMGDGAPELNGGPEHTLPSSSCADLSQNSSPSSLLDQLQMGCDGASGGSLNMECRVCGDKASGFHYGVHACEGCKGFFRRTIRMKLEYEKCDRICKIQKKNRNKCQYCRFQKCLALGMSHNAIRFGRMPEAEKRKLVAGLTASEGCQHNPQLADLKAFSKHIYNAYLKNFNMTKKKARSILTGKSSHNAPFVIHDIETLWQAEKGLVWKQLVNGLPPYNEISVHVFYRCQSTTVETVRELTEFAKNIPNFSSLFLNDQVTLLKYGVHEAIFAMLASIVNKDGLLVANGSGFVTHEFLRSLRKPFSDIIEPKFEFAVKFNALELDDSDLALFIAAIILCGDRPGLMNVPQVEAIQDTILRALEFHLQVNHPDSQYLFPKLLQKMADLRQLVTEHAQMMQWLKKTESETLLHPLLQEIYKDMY
Procedure, shortened: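 Differentiated C2C12 myotubes (2% horse serum, 5 days) exposed 24 h with or without PPARδ agonist GW501516 (1 μM). mRNA quantified by SYBR green real-time RT-PCR, normalized to β-actin by delta-delta Ct, and expressed as fold induction vs vehicle; means ± SD of four determinants from one of two independent experiments; one-way ANOVA with Bonferroni.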

F9 = assay: Activation of RAR/RXR heterodimer in mouse F9 cells assessed as increase in CYP26A1 mRNA level at 10 uM by quantitative RT-PCR analysis in presence of atRA; type: cell-based
Procedure, shortened: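 F9 teratocarcinoma cells on 0.2% gelatin-coated dishes in DMEM/10% FBS; 24 h exposure with or without atRA (0.1 μM). CYP26A1 mRNA by qRT-PCR normalized to β-actin, fold vs vehicle; means ± SD of three determinants, one of three experiments; ANOVA/Bonferroni.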

[4] = molecular target: T1, Retinoic acid receptor RXR-alpha (Homo sapiens); assay: Binding affinity to RXRalpha (unknown origin) by receptor-SRC1 cofactor complex formation assay
Procedure, shortened: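 Ligand-dependent binding of RXR isotype to coactivator SRC-1 in an NR cofactor kit, detected with HRP-conjugated anti-RXR antibody at OD450. The full agonist CD3254 defined 100% and vehicle 0%. Efficacy was taken as maximum B/Bmax% and potency as EC50.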

Homo sapiens = species: Homo sapiens; assay: Activation of RXR/VDR heterodimer in human hepatoma cells assessed as increase in CYP24A1 mRNA level at 10 uM by quantitative RT-PCR analysis; type: cell-based
Procedure, shortened: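 HLE hepatoma cells treated 24 h with or without VD3 (0.1 μM); CYP24A1 mRNA by SYBR green qRT-PCR normalized to β-actin (delta-delta Ct), fold over vehicle; means ± SD of three determinants, representative of three experiments.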

[5] = molecular target: T3, Peroxisome proliferator-activated receptor delta (Homo sapiens) (UniProt Q03181); assay: Activation of PPARdelta (unknown origin) by receptor-CBP cofactor complex formation assay
T3 sequence (whole entry): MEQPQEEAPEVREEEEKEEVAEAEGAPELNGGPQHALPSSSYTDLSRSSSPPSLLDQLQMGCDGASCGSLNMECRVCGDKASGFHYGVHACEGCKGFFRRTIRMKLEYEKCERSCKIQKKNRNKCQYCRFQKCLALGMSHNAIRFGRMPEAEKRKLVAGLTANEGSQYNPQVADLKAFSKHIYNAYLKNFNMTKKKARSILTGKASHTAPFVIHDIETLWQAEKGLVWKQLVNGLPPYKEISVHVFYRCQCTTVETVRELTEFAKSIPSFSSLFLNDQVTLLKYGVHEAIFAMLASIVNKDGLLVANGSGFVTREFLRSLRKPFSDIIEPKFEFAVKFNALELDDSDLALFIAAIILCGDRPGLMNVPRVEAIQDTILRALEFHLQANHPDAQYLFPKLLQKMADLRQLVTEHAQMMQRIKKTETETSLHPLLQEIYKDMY
Procedure, shortened: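 Cell-free cofactor recruitment ELISA: ligand-dependent binding of PPAR isotypes to CBP, detected by HRP-conjugated anti-PPAR antibody at OD450. Full agonists GW7647 (α), GW1929 (γ), GW501516 (δ) define 100%, vehicle 0%; efficacy as maximum B/Bmax% and potency as EC50.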

- Activity [1]: inactive
- Activity [3]: Active
- Activity [4]: inactive
- Activity [5]: inactive
Compound: CC(C)=CCc1cc([C@@H]2CC(=O)c3ccc(O)c(CC=C(C)C)c3O2)cc2c1OC(C(C)(C)O)C2 (some centres not stated)
- Activity [2]: Active
- Activity (F9): Active
- Activity (Homo sapiens): Active
